GalR3 antagonist: antagonists of human GalR3. O60755. HEK293 GalR3-CNG cAMP membrane potential fluorescence; galR3 body fused to GalR1 C-terminus. inhibition, % at 3 µM. 360,000 tested, 0.44% active;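 active = inhibition above the screen-wide average plus 3 SD, cut at about 13% in these data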;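 also: forskolin and galanin both at EC90 stimulate the cells; cAMP rise reported by CNG channel membrane potential dye signal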
Target sequence (O60755 1-299 limits assumed): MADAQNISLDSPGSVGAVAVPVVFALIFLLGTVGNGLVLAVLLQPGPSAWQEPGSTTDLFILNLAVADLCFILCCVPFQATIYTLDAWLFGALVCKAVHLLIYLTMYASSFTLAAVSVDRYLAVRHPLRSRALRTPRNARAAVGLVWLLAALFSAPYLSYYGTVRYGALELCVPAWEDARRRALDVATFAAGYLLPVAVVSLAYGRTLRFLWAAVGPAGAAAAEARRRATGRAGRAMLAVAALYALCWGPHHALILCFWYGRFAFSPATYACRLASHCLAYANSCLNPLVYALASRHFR
NR2E3 ag-1: agonists of human nuclear receptor NR2E3 | inhibition of corepressor binding, % at 4.78 µM | GST-NR2E3/biotin-RetCOR TR-FRET, 1536-well | Q9Y5X4 | 320,000 tested, 0.12% active;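 active = percent inhibition above the cutoff of mean plus 3 SD of all tested compounds, set per screening campaign, cut at about 20% in these data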
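Material: NR2E3–RetCOR corepressor complex / Incubation: Compound–protein incubation for 5 h at 4 °C / Dosing: compound at 4.8 µM, single dose / Detection: time-resolved FRET / Benchmarks: high control biotin, low control 0.6% DMSO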
CHT PAM: allosterically activates the human high affinity choline transporter; Q9GZV3; CHT-expressing cells, membrane potential dye, choline EC20; hits give high values; LV-AA mutant CHT in HEK293 cells; B-score at 10 µM; 310,000 tested, 0.49% active;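 active = initial fluorescence not abnormally high and integrated response B-score, plate-corrected, over 3 SD above library mean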
COUP-TFII inh: blocks human COUP-TFII nuclear receptor. P24468. HEK293T NGFI-A luciferase reporter, luminescence. inhibition, % at 8.6 µM. 370,000 tested, 0.7% active;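 active = inhibition above a per-plate cutoff, mean inhibition of test wells between control levels plus 3 SD, cut at about 38% in these data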;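 also: cells cotransfected with COUP-TFII expression vector driving the NGFI-A reporter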
Target sequence (P24468 whole entry, looked up): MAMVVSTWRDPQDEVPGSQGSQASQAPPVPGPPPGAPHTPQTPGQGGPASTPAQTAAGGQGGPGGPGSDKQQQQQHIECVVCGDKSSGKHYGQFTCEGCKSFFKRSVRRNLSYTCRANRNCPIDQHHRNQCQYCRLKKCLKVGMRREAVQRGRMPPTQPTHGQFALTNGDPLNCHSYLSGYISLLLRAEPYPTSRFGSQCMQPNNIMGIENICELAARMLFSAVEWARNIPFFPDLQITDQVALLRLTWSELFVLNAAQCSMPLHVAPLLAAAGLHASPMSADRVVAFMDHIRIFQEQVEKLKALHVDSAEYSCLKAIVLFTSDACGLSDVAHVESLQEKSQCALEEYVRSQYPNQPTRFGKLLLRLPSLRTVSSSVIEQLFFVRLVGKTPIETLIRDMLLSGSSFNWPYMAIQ
CHT block: human CHT choline transport inhibition; AID 488975; Q9GZV3; 310,000 tested, 0.86% active; B-score at 10 µM; CHT-expressing cells, membrane potential dye, choline response; hits give low values;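 active = B-score over 3 SD under the library average, and starting fluorescence ratio not unusually high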;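 also: choline stimulus applied at its EC90 after an EC20 pre-addition; B-score computed on integrated fluorescence ratio after choline addition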
NR2E3 ag-2: agonists of human NR2E3 nuclear receptor | AID 602229 | 360,000 tested, 0.35% active | inhibition of corepressor binding, % at 3.98 µM | CHO-S Gal4-NCOR/VP16-NR2E3 two-hybrid, luciferase | Q9Y5X4;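 active = inhibition above the mean of all tested compounds plus 3 SD, cut at about 70% in these data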;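 also: higher means lower luciferase signal from less NR2E3 corepressor binding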
GalR3 conf: confirmation of human galanin receptor 3 antagonists; inhibition, % at 3 µM; shares compounds with GalR3 antagonist; HEK293 GalR3 CNG cAMP biosensor, membrane potential fluorescence; galR3 fused to GalR1 carboxy tail; challenged with forskolin and galanin at EC90; 1,600 tested, 59% active;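 active = inhibition above the primary screen's cutoff, the mean inhibition of all screened compounds plus 3 SD, cut at about 13% in these data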
CNG parental: acts as nonspecific agonist in parental HEK-CNG cells. 1,600 tested, 10% active. HEK293-CNG parental cells, cAMP membrane potential fluorescence; normalised: DMSO wells 0%, forskolin wells 100%. activation, % at 3 µM. shares compounds with GalR3 antagonist; in the data active = activation above about 1.3%
Numbers stand for hits; – = inactive; · = not tested or not shown. The list is not random: actives were taken first. Their share in the collection is about 2.3%.

SMILES | GalR3 antagonist | NR2E3 ag-1 | CHT PAM | COUP-TFII inh | CHT block | NR2E3 ag-2 | GalR3 conf | CNG parental
CCCn1c(-c2cccs2)nc2ccccc21 | – | – | – | – | – | – | · | ·
CN(C)c1cccc2cccc(N(C)C)c12 | – | – | – | – | – | – | · | ·
CC1Cc2ccccc2N1S(=O)(=O)c1cccc(C(=O)NCc2ccncc2)c1 (stereo not given) | – | – | · | – | · | – | · | ·
O=C(O)CCc1ccc(-c2cccs2)n1CC(=O)Nc1ccccc1C(F)(F)F | 15 | – | – | – | – | – | – | –
C=CCNC(=O)COC(=O)c1c2c(nc3ccccc13)CCC2 | – | – | – | – | – | – | · | ·
CCOc1ccc(-c2ccc(SCC)nn2)cc1 | · | – | – | – | – | – | – | –
C=CCNc1nc2c(c(=O)n(C)c(=O)n2C)n1CCCCCC | 41 | – | – | 61 | – | – | 83 | –
CCCC(=O)Nc1ccc2c(c1)C(=O)N(C)[C@H]1CC[C@@H](CC(=O)OC)O[C@@H]1CO2 | · | · | · | – | · | · | · | ·
CCOc1cc2c(cc1OC)C(NC(=O)c1ccco1)CC2=O (stereo not given) | 17 | – | – | – | – | – | – | –
CC(C)CSc1nnc(N)s1 | 14 | – | – | – | – | – | – | –
Cc1cccc(-c2nc3ccccc3c(=O)n2NC(=O)/C=C/c2ccc([N+](=O)[O-])cc2)c1 | 45 | – | – | – | – | – | 34 | –
O=C(/C=C/c1ccc(-c2ccccc2[N+](=O)[O-])o1)c1ccccc1 | – | – | – | – | – | – | · | ·
CCCC#Cc1ccc(CC[C@H]2O[C@H]3CC[C@@H](CO)O[C@H]3C[C@H]2NC(=O)CN2CCOCC2)cc1 | · | · | · | – | · | · | · | ·
O=C(NCC1COc2ccccc2O1)c1ccc(NC(=O)c2c(Cl)cccc2Cl)cc1 (stereo not given) | · | · | · | – | · | · | · | ·
Cc1ccc(S(=O)(=O)N2CCCCC2C(=O)N(C)c2ccccc2)cc1 (stereo not given) | – | – | – | – | – | – | · | ·
COc1ccc2c(c1)CNC2CS(=O)(=O)NCC(C)C (stereo not given) | · | · | · | – | · | · | · | ·
NC(=O)c1cn(-c2ccccc2)nc1-c1cc2ccccc2oc1=O | 108 | – | – | – | – | – | 95 | –
COP(=O)(O)C(Cc1ccccc1)NC(=O)OCc1ccccc1 (stereo not given) | · | · | · | – | · | · | · | ·
Cc1ccc(NC(=O)c2ccc(CN3CCc4ccccc4C3)cc2)cc1 | 27.1 | – | – | – | – | – | 103.6 | –
Cc1cccc(C)c1-n1nnnc1C1c2ccccc2OCC(=O)N1Cc1ccc(F)cc1 (stereo not given) | · | · | · | – | · | · | · | ·
CC(=O)/C=C/n1c(=S)oc2ccccc21 | 15 | – | – | – | – | · | – | 1.6
CCNC(=S)NNC(=O)CSc1nnc(-c2ccccc2)n1-c1ccc(Cl)cc1 | · | · | · | – | · | · | · | ·
CC(C)CCN(C)C1CCN(C(=O)Nc2ccccc2)CC1 | · | · | · | – | · | · | · | ·
Clc1cccc(CN2CCN(c3ncc(Cc4ccccc4)cn3)CC2)c1Cl | 55 | · | · | – | · | · | 106 | –
COc1ccccc1NC(=S)NC(=O)c1c(-c2ccccc2Cl)noc1C | 15 | – | – | – | – | – | – | –
SMILES | GalR3 antagonist | NR2E3 ag-1 | CHT PAM | COUP-TFII inh | CHT block | NR2E3 ag-2 | GalR3 conf | CNG parental
COc1ccc(S[C@]2(C(=O)NCc3ccccc3)CC(=O)N[C@@H]2c2ccc(OC)cc2)cc1 | · | · | · | – | · | · | · | ·
COc1ccc(NC(=O)CSc2nnc(C)n2Cc2ccccc2)cc1 | – | – | – | – | – | – | · | ·
Cc1ccc(CNC(=O)c2nc3nc(C)cc(C)n3n2)cc1 | – | – | – | – | – | – | · | ·
COc1cc(C(=O)N/N=C/c2sccc2C)cc(OC)c1OC | 14 | · | · | – | · | – | – | 1.8
Cc1c(C#N)c(N)nc2c3c(sc12)NC(=O)CC3c1ccc(Cl)cc1 (stereo not given) | 24.8 | – | – | – | – | – | 47.9 | –
N#C/C(=C(/O)COc1ccc(Cl)cc1)c1nc2ccccc2s1 | 14 | – | – | – | – | – | – | 1.3
COC(=O)[C@]12C[C@H](CC(=O)NCCCCc3ccccc3)C(=O)N(Cc3cccc4ccccc34)C1=C[C@H](COCc1ccccc1)O[C@@H]2C | · | · | · | – | · | · | · | ·
O=C(O)c1ccccc1C(=O)c1ccc(F)c(F)c1 | 17 | · | · | – | · | – | – | –
CCCCOc1ccc([N+](=O)[O-])cc1C(=O)O | 17 | – | – | – | – | – | – | –
Cc1[nH]c(=O)c(C#N)cc1-c1ccccc1 | 20 | – | – | – | – | – | 20 | –
CCc1ccc(OCC(=O)Nc2ccc(-c3cc4ccccc4oc3=O)c(OC)c2)cc1 | 26 | – | – | – | – | – | 66 | –
NC(=O)C1CCN(C(=O)c2ccc3nc(N4CCCCC4)sc3c2)CC1 | 16 | – | – | – | – | – | – | –
COn1c2c(c3c4no[n+]([O-])c4ccc31)CCCC2 | – | – | – | – | – | – | · | ·
CCC[C@H]1[C@@H](O)CC[C@@]23CCCN2C(=O)CCC[C@@H]13 | · | · | · | – | · | · | · | ·
CCc1ccc([C@@H]2CC=C(C(=O)O)[C@H](c3ccccc3)N2S(=O)(=O)c2ccc(C)cc2)cc1 | – | – | – | – | – | – | · | ·
C=CCn1c(SCC(=O)Nc2ccc(CCCC)cc2)nnc1-c1ccc(Cl)cc1 | · | · | · | – | · | · | · | ·
CCC1SC(C)C/C(=N/NC(N)=O)C1C (stereo not given) | – | – | – | – | – | – | · | ·
O=S(=O)(Nc1ccccc1O)c1ccc(-c2ccccc2)cc1 | – | – | – | – | – | – | · | ·
NC(=NCCCCCCN=C(N)/N=C(\N)Nc1ccc(Cl)cc1)/N=C(\N)Nc1ccc(Cl)cc1 | – | – | – | – | – | – | · | ·
COC(=O)[C@]1(CNC(=O)Nc2ccc(C)c(Cl)c2)CC(=O)N(C)[C@@H]1c1ccccc1 | · | · | · | – | · | · | · | ·
CCCC(=O)N1CCC[C@]2(CC[C@@H](CCC(=O)N(CC)CC)O2)C1 | · | · | · | – | · | · | · | ·
CCn1cc(C(=O)OCC(=O)Nc2ccc(C(C)C)cc2)c(=O)c2ccc(C)nc21 | – | – | – | – | – | – | · | ·

Assay outcomes as filed in PubChem.
